Experimental data reported in ChEMBL document CHEMBL1135992, “Quantitative structure-activity relationship analysis of functionalized amino acid anticonvulsant agents using k nearest neighbor and simulated annealing PLS methods” (2002).

Legend:
Format in all cases: functional
Mus musculus [1] = experiment: In vivo anticonvulsant activity in male albino mice using the maximal electroshock seizure(MES) test upon intraperitoneal administration (exp 1); conditions: ip
Method in brief: (§1)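 Mice (18–25 g) received the compound ip as a suspension in 0.5% (w/v) methylcellulose in water. A 60-cycle alternating current of 50 mA was applied for 0.2 s. Protection was defined as abolition of the hindlimb tonic extensor component. […] ED50 and 95% confidence interval were calculated by Finney's methods.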

Mus musculus [2] = experiment: In vivo anticonvulsant activity in male albino mice using the maximal electroshock seizure(MES) test upon intraperitoneal administration (exp 2); conditions: ip; method in brief: as §1
Mus musculus [3] = experiment: In vivo anticonvulsant activity in male albino mice using the maximal electroshock seizure(MES) test upon intraperitoneal administration, expressed as logarithm of effective dose; value ranges from 2.58 to 3.06
Method in brief: (§2)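 Mice (18–25 g) received the test agent intraperitoneally as a suspension in 0.5% (w/v) methylcellulose in water. A 60-cycle alternating current at 50 mA was applied for 0.2 s, and protection meant abolition of the hindlimb tonic extensor component. The ED50 was determined at the time of peak effect in groups of at least eight mice. At least two doses fell between 100% and 0% protection, and the 95% confidence interval was calculated by Finney's method.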

Mus musculus [4] = experiment: In vivo anticonvulsant activity in male albino mice using the maximal electroshock seizure(MES) test upon intraperitoneal administration, expressed as logarithm of effective dose; method in brief: as §2
Mus musculus [5] = experiment: In vivo anticonvulsant activity in male albino mice using the maximal electroshock seizure(MES) test upon intraperitoneal administration; value ranges from 34.9 to 45; conditions: ip; method in brief: as §2
Mus musculus [6] = experiment: Anticonvulsant activity in mice following i.p. treatment and Maximal Electroshock Seizure (MES) test.; method in brief: as §1
Mus musculus [7] = experiment: In vivo anticonvulsant activity in male albino mice using the maximal electroshock (MES) test after intraperitoneal administration; value ranges from 26.7-37.8; conditions: ip
Mus musculus [8] = experiment: In vivo anticonvulsant activity in male albino mice using the maximal electroshock seizure(MES) test upon intraperitoneal administration; value ranges from 15 to 19; conditions: ip
Mus musculus [9] = experiment: In vivo anticonvulsant activity in male albino mice using the maximal electroshock (MES) test after intraperitoneal administration; value ranges from 34.9-54.3; conditions: ip; method in brief: as §2
Mus musculus [10] = experiment: In vivo anticonvulsant activity in male albino mice using the maximal electroshock seizure(MES) test upon intraperitoneal administration, expressed as logarithm of effective dose; value ranges from 2.10 to 2.63
Mus musculus [11] = experiment: In vivo anticonvulsant activity in male albino mice using the maximal electroshock seizure(MES) test upon intraperitoneal administration (exp-1); conditions: ip; method in brief: as §2
Mus musculus [12] = experiment: In vivo anticonvulsant activity in male albino mice using the maximal electroshock seizure(MES) test upon intraperitoneal administration (exp-2); conditions: ip; method in brief: as §2
Mus musculus [13] = experiment: In vivo anticonvulsant activity in male albino mice using the maximal electroshock seizure(MES) test upon intraperitoneal administration; value ranges from 74.3 to 99.1; conditions: ip; method in brief: as §1
Mus musculus [14] = experiment: In vivo anticonvulsant activity in male albino mice using the maximal electroshock (MES) test after intraperitoneal administration; value ranges from 457.7-715; conditions: ip
Mus musculus [15] = experiment: In vivo anticonvulsant activity in male albino mice using the maximal electroshock (MES) test after intraperitoneal administration; value ranges from 76.8-120; conditions: ip; method in brief: as §2
Mus musculus [16] = experiment: In vivo anticonvulsant activity in male albino mice using the maximal electroshock seizure(MES) test upon intraperitoneal administration, expressed as logarithm of effective dose; value ranges from 2.63 to 3.12; method in brief: as §2
Mus musculus [17] = experiment: In vivo anticonvulsant activity in male albino mice using the maximal electroshock (MES) test after intraperitoneal administration (exp 2); conditions: ip; method in brief: as §1
Mus musculus [18] = experiment: In vivo anticonvulsant activity in male albino mice using the maximal electroshock (MES) test after intraperitoneal administration (exp 1); conditions: ip; method in brief: as §1
Mus musculus [19] = experiment: In vivo anticonvulsant activity in male albino mice using the maximal electroshock seizure(MES) test upon intraperitoneal administration; value ranges from 51.9 to 68; conditions: ip
Mus musculus [20] = experiment: In vivo anticonvulsant activity in male albino mice using the maximal electroshock seizure(MES) test upon intraperitoneal administration; value ranges from 14.6 to 41; conditions: ip; method in brief: as §1
Mus musculus [21] = experiment: In vivo anticonvulsant activity in male albino mice using the maximal electroshock seizure(MES) test upon intraperitoneal administration; value ranges from 46 to 61; conditions: ip

SMILES | Log ED50 (Mus musculus [4]) [uM kg-1] | Log ED50 (Mus musculus [6]) [uM kg-1] | other results
CCC(=O)NC(COC)C(=O)NCc1ccccc1 (stereo not given) |  |  | ED50 (Mus musculus [1]): > 100 mg/kg; ED50 (Mus musculus [2]): < 300 mg/kg; Log ED50 (Mus musculus [3]): 3.06 uM kg-1
CC(=O)NC(C(=O)NCc1ccccc1)c1cccs1 (stereo not given) | 2.19 |  | 
CC(=O)NC(C(=O)NCc1ccccc1)c1ncco1 (stereo not given) | 1.58 |  | 
CCCC(NC(C)=O)C(=O)NCc1ccccc1 (stereo not given) | 2.19 |  | ED50 (Mus musculus [5]): 38.4 mg/kg
CC(=O)NC(C(=O)NCc1ccccc1)N1CC=CO1 (stereo not given) |  | 2.05 | ED50 (Mus musculus [7]): 31.4 mg/kg
CC(=O)NC(C(=O)NCc1ccccc1)c1ccc(C)o1 (stereo not given) | 1.83 |  | 
CC(=O)NC(C(=O)NCc1ccccc1)c1nccs1 (stereo not given) | 1.62 |  | 
CCOCC(NC(C)=O)C(=O)NCc1ccccc1 (stereo not given) | 1.81 |  | ED50 (Mus musculus [8]): 17 mg/kg
CC(=O)NC(C(=O)NCc1ccccc1F)c1ccco1 (stereo not given) | 2.14 |  | 
CC(=O)NC(C(=O)NCc1ccccc1)c1ccc[nH]1 (stereo not given) | 1.77 |  | 
CC(=O)NC(C(=O)NCc1cccc(F)c1)c1ccco1 (stereo not given) | 1.66 |  | 
CC(=O)NC(C(=O)NCc1ccccc1)c1ccsc1 (stereo not given) | 2.48 |  | 
CC(=O)NC(C(=O)NCc1ccccc1)N(N)c1ccccc1 (stereo not given) |  | 2.14 | ED50 (Mus musculus [9]): 42.8 mg/kg
CC(=O)N(C)C(C)C(=O)NCc1ccccc1 (stereo not given) |  |  | Log ED50 (Mus musculus [10]): 2.63 uM kg-1; ED50 (Mus musculus [11]): > 30 mg/kg; ED50 (Mus musculus [12]): < 100 mg/kg
CCN(C(C)=O)C(C)C(=O)NCc1ccccc1 (stereo not given) | 2.53 |  | ED50 (Mus musculus [13]): 85 mg/kg
CC(=O)NC(C(=N)NOC(C)=O)C(=O)NCc1ccccc1 (stereo not given) |  | 2.66 | ED50 (Mus musculus [14]): 140 mg/kg
C/C(S)=N\C(C(=O)NCc1ccccc1)c1ccco1 (stereo not given) | 1.8 |  | 
CC(=O)NC(Nc1cccc(N)c1)C(=O)NCc1ccccc1 (stereo not given) |  | 2.5 | ED50 (Mus musculus [15]): 98.6 mg/kg
COCC(NC(C)=O)C(=O)N(C)Cc1ccccc1 (stereo not given) |  |  | ED50 (Mus musculus [1]): > 100 mg/kg; ED50 (Mus musculus [2]): < 300 mg/kg; Log ED50 (Mus musculus [3]): 3.06 uM kg-1
CCC(NC(C)=O)C(=O)NCc1ccccc1 (stereo not given) |  |  | ED50 (Mus musculus [11]): > 100 mg/kg; ED50 (Mus musculus [12]): < 300 mg/kg; Log ED50 (Mus musculus [16]): 3.12 uM kg-1
COC(NC(C)=O)C(=O)NCc1ccccc1 (stereo not given) |  | 2.62 | 
CC(=O)NC(C(=O)NCc1ccccc1)c1ccccc1 (stereo not given) | 2.06 |  | 
CC(N)C(=O)NCc1ccccc1 (stereo not given) |  | 3.23 | ED50 (Mus musculus [17]): < 300 mg/kg; ED50 (Mus musculus [18]): > 100 mg/kg
CC(=O)NC(=O)NCc1ccccc1 | 2.5 |  | ED50 (Mus musculus [19]): 60.1 mg/kg
C=CCC(NC(C)=O)C(=O)NCc1ccccc1 (stereo not given) | 2.16 |  | 
CON(C)C(NC(C)=O)C(=O)NCc1ccccc1 (stereo not given) |  | 1.4 | 
CONC(NC(C)=O)C(=O)NCc1ccccc1 (stereo not given) |  | 1.39 | 
CN1CSCC1C(=O)NCc1ccccc1 (stereo not given) | 2.09 |  | ED50 (Mus musculus [20]): 29.1 mg/kg
O=C(NCc1ccccc1)C1CCCCN1 (stereo not given) | 2.38 |  | ED50 (Mus musculus [21]): 53 mg/kg
CC(=O)NC(O)C(=O)NCc1ccccc1 (stereo not given) |  | 2.56 | 
